Calls of active or inactive are those of the source. No cut-off for these calls is given here.
Legend:
NCI-H460 = experiment: Cytotoxicity against human NCI-H460 cells after 48 hrs by MTT assay; assay type: functional, cell-based; conditions: NCI-H460, 48 h
In short: (§1)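 Cells kept in RPMI-1640 with 10% FBS, seeded at 1.0 × 10^ cells per well and exposed to graded compound for 48 h at 37 °C in 5% CO2. MTT (5 mg/mL solution) was then added for 4 h, formazan dissolved in DMSO, and OD read at 570 nm. Tests were run in triplicate, and IC50 was derived from mean OD versus concentration curves.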

HL-60 = experiment: Cytotoxicity against human HL60 cells after 48 hrs by MTT assay; assay type: functional, cell-based; conditions: HL-60, 48 h; in short: as §1
Nucleic Acid [1] = experiment: Binding affinity to G-quadruplex DNA Pu27 assessed as inhibition of hybridization with complementary strand after 3 mins by PCR-stop assay; assay type: nucleic-acid assay
In short: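 Taq polymerase-stop on Pu27 with its complementary strand, each oligomer 10 μM, in 1× PCR buffer with 0.16 mM dNTP, 2.5 U Taq and graded compound. Cycling was 94 °C 3 min, then 30 cycles of 94 °C 30 s, […] 30 s, 72 °C 30 s. Products were run on 15% nondenaturing PAGE in TBE and silver stained. IC50 was taken for inhibition of amplification.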

Nucleic Acid [2] = experiment: Binding affinity to c-myc G-quadruplex DNA FPu18T assessed as conformational changes at 25 uM by CD spectrophotometric analysis in absence of K+ ions; assay type: nucleic-acid assay
In short: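 CD spectra of Pu18 (5 μM) with ligand at 25 μM in 10 mM Tris-HCl pH 7.2 with no KCl. Samples were annealed from 95 °C and held at 4 °C for ≥6 h. Spectra were recorded over 220–450 nm with 1 nm bandwidth, averaging two scans.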

Nucleic Acid [3] = experiment: Binding affinity to c-myc G-quadruplex DNA FPu18T assessed as change in CD spectra at 25 uM by CD spectrophotometric analysis in presence of 100 mM K+ ions; assay type: nucleic-acid assay
In short: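 CD spectra of Pu18 (5 μM) with ligand at 25 μM in 10 mM Tris-HCl pH 7.2 plus 100 mM KCl. Samples were heated to 95 °C, slowly cooled and held at 4 °C for ≥6 h. Spectra were recorded over 220–450 nm with 1 nm bandwidth and 0.5 s per point, averaging two scans.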

Nucleic Acid [4] = experiment: Binding affinity to biotinylated-duplex DNA at 20 uM by SPR assay; assay type: nucleic-acid assay
Nucleic Acid [5] = experiment: Binding affinity to biotinylated-telomeric G-quadruplex DNA HTG21 by SPR assay; assay type: nucleic-acid assay
In short: (§2)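 SPR with biotinylated DNA captured to about 1000 RU in flow cells 1 and 2, the third left blank as reference. Running buffer was 50 mM Tris-HCl pH 7.2, 100 mM KCl. Ligand at 0.3125–10 μM was injected for 150 s association and 300 s dissociation at 25 °C, with 1 M NaCl regeneration. Blank-subtracted sensorgrams were fitted with a Langmuir kinetic model.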

Nucleic Acid [6] = experiment: Binding affinity to biotinylated-c-myc G-quadruplex DNA FPu18T by SPR assay; assay type: nucleic-acid assay; in short: as §2
Nucleic Acid [7] = experiment: Binding affinity to c-myc G-quadruplex DNA FPu18T assessed as change in melting temperature at 1 uM by FRET-melting assay in presence of excess duplex oligomer ds26; assay type: nucleic-acid assay
In short: (§3)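 FRET melting of FAM/TAMRA-labelled oligonucleotides (FPu18T, F21T or duplex F10T), each 0.2 μM, with compound 1.0 μM in 10 mM Tris-HCl pH 7.2 containing KCl. For competition, excess ds26 duplex (3 or 10 μM) was added.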

Nucleic Acid [8] = experiment: Binding affinity to duplex DNA F10T assessed as change in melting temperature at 1 uM by FRET-melting assay; assay type: nucleic-acid assay; in short: as §3
Nucleic Acid [9] = experiment: Binding affinity to human telomeric G-quadruplex DNA F21T assessed as change in melting temperature at 1 uM by FRET-melting assay; assay type: nucleic-acid assay; in short: as §3
Nucleic Acid [10] = experiment: Binding affinity to c-myc G-quadruplex DNA FPu18T assessed as change in melting temperature at 1 uM by FRET-melting assay; assay type: nucleic-acid assay; in short: as §3
CA46 = experiment: Decrease in c-myc expression in promoter element P1 and P2-deficient human CA46 cells by RT-PCR analysis; assay type: functional, cell-based
In short: (§4)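 Ramos or CA46 cells were seeded at 100,000 per well and treated for 4 days with 1, 2.5, 5 or 10 μM compound or DMSO. Total RNA was extracted in Redzol and reverse-transcribed with oligo dT18 at 42 °C for 1 h. c-myc (91 bp) and β-actin (541 bp) were PCR-amplified and run on 1% agarose. Densitometry values were normalized to β-actin.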

Ramos [11] = experiment: Suppression of c-myc mRNA level in human Ramos cells expressing NHE III1 at 10 uM by RT-PCR analysis; assay type: functional, cell-based; in short: as §4
Ramos [12] = experiment: Decrease in c-myc expression in human Ramos cells expressing NHE III1 at 2.5 uM by RT-PCR analysis; assay type: functional, cell-based; in short: as §4
ECV-304 = experiment: Cytotoxicity against human ECV304 cells after 48 hrs by MTT assay; assay type: cell-based; conditions: ECV-304, 48 h; in short: as §1
HepG2 = experiment: Cytotoxicity against human HepG2 cells after 48 hrs by MTT assay; assay type: functional, cell-based; conditions: HepG2, 48 h; in short: as §1
Nucleic Acid [13] = experiment: Binding affinity to biotinylated-telomeric G-quadruplex DNA HTG21 at 20 uM by SPR assay; assay type: nucleic-acid assay
Nucleic Acid [14] = experiment: Binding affinity to biotinylated-c-myc G-quadruplex DNA FPu18T at 20 uM by SPR assay; assay type: nucleic-acid assay
Nucleic Acid [15] = experiment: Selectivity ratio of Kd for biotinylated-telomeric G-quadruplex DNA HTG21 to Kd for biotinylated-c-myc G-quadruplex DNA FPu18T; assay type: nucleic-acid assay; in short: as §2

| SMILES | IC50 (Nucleic Acid [1]) | Activity (Nucleic Acid [2]) | Activity (Nucleic Acid [3]) | Activity (Nucleic Acid [4]) | Kd (Nucleic Acid [5]) | Kd (Nucleic Acid [6]) | Activity (Nucleic Acid [7]) | ΔTm (Nucleic Acid [8]) | ΔTm (Nucleic Acid [9]) | ΔTm (Nucleic Acid [10]) | Activity (Nucleic Acid [13]) | Activity (Nucleic Acid [14]) | Ratio (Nucleic Acid [15]) | IC50 (NCI-H460) | IC50 (HL-60) | Activity (CA46) | Activity (Ramos [11]) | Activity (Ramos [12]) | IC50 (ECV-304) | IC50 (HepG2) |
| --- | --- | --- | --- | --- | --- | --- | --- | --- | --- | --- | --- | --- | --- | --- | --- | --- | --- | --- | --- | --- |
| O=C(CN1CCCCC1)Nc1cc(-n2cccn2)c2[nH]c3c(-n4cccn4)cc(NC(=O)CN4CCCCC4)cc3c2c1 | > 20 µM |  |  | inactive | 8070 nM | 1460 nM | Active | 0.1 °C | 4 °C | 5.5 °C |  |  |  | 3300 nM | 2400 nM |  |  |  | 27.3 µM | 5.6 µM |
| O=C(CN1CCOCC1)Nc1cc(-n2cccn2)c2[nH]c3c(-n4cccn4)cc(NC(=O)CN4CCOCC4)cc3c2c1 | > 20 µM |  |  | inactive |  |  | Active | 0.2 °C | 1.2 °C | 4.4 °C | inactive | inactive |  | 3900 nM | 3900 nM |  |  |  | 29.3 µM | 6.1 µM |
| O=C(CN1CCCC1)Nc1cc(-n2cccn2)c2[nH]c3c(-n4cccn4)cc(NC(=O)CN4CCCC4)cc3c2c1 | 5.2 µM |  |  | inactive | 2970 nM | 694 nM | Active | 0.3 °C | 6.3 °C | 9.3 °C |  |  |  | 2700 nM | 1900 nM |  |  |  | 22.2 µM | 2.7 µM |
| CCN(CC)CC(=O)Nc1cc(-n2cccn2)c2[nH]c3c(-n4cccn4)cc(NC(=O)CN(CC)CC)cc3c2c1 | > 20 µM |  |  | inactive | 6860 nM | 2030 nM | Active | 0.6 °C | 3.6 °C | 7.4 °C |  |  |  | 2500 nM | 2000 nM |  |  |  | 22.8 µM | 3 µM |
| O=C(CCN1CCOCC1)Nc1cc(-n2cccn2)c2[nH]c3c(-n4cccn4)cc(NC(=O)CCN4CCOCC4)cc3c2c1 | > 20 µM |  |  | inactive |  |  | Active | 0.3 °C | 4.2 °C | 7.3 °C | inactive | inactive |  | 2800 nM | 1700 nM |  |  |  | 26.2 µM | 6.9 µM |
| CCN(CC)CCC(=O)Nc1cc(-n2cccn2)c2[nH]c3c(-n4cccn4)cc(NC(=O)CCN(CC)CC)cc3c2c1 | 6.3 µM |  | Active | inactive | 2590 nM | 233 nM | Active | 0.3 °C | 11.9 °C | 18.1 °C |  |  |  | 2600 nM | 1900 nM |  |  |  | 23.3 µM | 2.7 µM |

Stronger by IC50 (Nucleic Acid [1]), values ahead:

| IC50 (Nucleic Acid [1]) | Activity (Nucleic Acid [2]) | Activity (Nucleic Acid [3]) | Activity (Nucleic Acid [4]) | Kd (Nucleic Acid [5]) | Kd (Nucleic Acid [6]) | Activity (Nucleic Acid [7]) | ΔTm (Nucleic Acid [8]) | ΔTm (Nucleic Acid [9]) | ΔTm (Nucleic Acid [10]) | Activity (Nucleic Acid [13]) | Activity (Nucleic Acid [14]) | Ratio (Nucleic Acid [15]) | SMILES | IC50 (NCI-H460) | IC50 (HL-60) | Activity (CA46) | Activity (Ramos [11]) | Activity (Ramos [12]) | IC50 (ECV-304) | IC50 (HepG2) |
| --- | --- | --- | --- | --- | --- | --- | --- | --- | --- | --- | --- | --- | --- | --- | --- | --- | --- | --- | --- | --- |
| 4.9 µM | Active | Active | inactive | 1880 nM | 135 nM | Active | 0.3 °C | 9.7 °C | 12.1 °C |  |  |  | O=C(CCN1CCCCC1)Nc1cc(-n2cccn2)c2[nH]c3c(-n4cccn4)cc(NC(=O)CCN4CCCCC4)cc3c2c1 | 2700 nM | 1200 nM | inactive | Active | Active | 25 µM | 5.1 µM |
| 3.6 µM |  | Active | inactive | 2640 nM | 131 nM | Active | 0.5 °C | 10.7 °C | 15.1 °C |  |  | > 20 | O=C(CCN1CCCC1)Nc1cc(-n2cccn2)c2[nH]c3c(-n4cccn4)cc(NC(=O)CCN4CCCC4)cc3c2c1 | 3500 nM | 2200 nM |  |  |  | 25.2 µM | 4.2 µM |
